Measurements reported in ChEMBL document CHEMBL4665863 (Bioorg Med Chem, 2020).
In brackets after ≈: the same amount, converted by molar mass. Activity calls are given as the source filed them. The rule behind the calls is not given here.

Columns and labels:
Staphylococcus aureus [1] = assay: Bacteriostatic activity against Staphylococcus aureus clinical isolate assessed as ratio of MBC to MIC; assay type: functional
Staphylococcus aureus [2] = assay: Bacteriostatic activity against penicillin-resistant Staphylococcus aureus assessed as ratio of MBC to MIC; assay type: functional
Staphylococcus aureus [3] = assay: Bacteriostatic activity against methicillin-resistant Staphylococcus aureus ATCC43300 assessed as ratio of MBC to MIC; assay type: functional
Staphylococcus aureus [4] = assay: Bacteriostatic activity against Staphylococcus aureus ATCC25923 assessed as ratio of MBC to MIC; assay type: functional
Staphylococcus aureus [5] = assay: Bactericidal activity against Staphylococcus aureus clinical isolate assessed as reduction in number of colony forming units incubated for 24 hrs followed by re-plating and reincubation on tryptic soy agar plate for 24 hrs; assay type: functional
Staphylococcus aureus [6] = assay: Bactericidal activity against penicillin-resistant Staphylococcus aureus assessed as reduction in number of colony forming units incubated for 24 hrs followed by re-plating and reincubation on tryptic soy agar plate for 24 hrs; assay type: functional
Staphylococcus aureus [7] = assay: Bactericidal activity against methicillin-resistant Staphylococcus aureus ATCC43300 assessed as reduction in number of colony forming units incubated for 24 hrs followed by re-plating and reincubation on tryptic soy agar plate for 24 hrs; assay type: functional
Staphylococcus aureus [8] = assay: Bactericidal activity against Staphylococcus aureus ATCC25923 assessed as reduction in number of colony forming units incubated for 24 hrs followed by re-plating and reincubation on tryptic soy agar plate for 24 hrs; assay type: functional
Staphylococcus aureus [9] = assay: Antibacterial activity against Staphylococcus aureus clinical isolate incubated for 24 hrs by CLSI-based broth microdilution method; assay type: functional
Staphylococcus aureus [10] = assay: Antibacterial activity against Staphylococcus aureus ATCC25923 incubated for 24 hrs by CLSI-based broth microdilution method; assay type: functional
Staphylococcus aureus [11] = assay: Antibacterial activity against methicillin-resistant Staphylococcus aureus ATCC43300 incubated for 24 hrs by CLSI-based broth microdilution method; assay type: functional
Bacillus subtilis [12] = assay: Inhibition of ftsZ in Bacillus subtilis assessed as increase in enzyme polymerization kinetics at 5 ug/ml measured for 30 mins by microtiter plate-based light scattering assay; details: dose 5.0 µg/ml
Outline: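 Purified recombinant B. subtilis FtsZ was used. Polymerization was followed as light scattering in microtiter plates, read as time-dependent absorbance at 340 nm at several compound concentrations. Vehicle, CIP and LIN served as controls.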

Pseudomonas aeruginosa = assay: Antibacterial activity against Pseudomonas aeruginosa ATCC27853 incubated for 24 hrs by CLSI-based broth microdilution method; assay type: functional
Escherichia coli = assay: Antibacterial activity against Escherichia coli ATCC25922 incubated for 24 hrs by CLSI-based broth microdilution method; assay type: functional; details: ATCC 25922
Staphylococcus aureus [13] = assay: Antibacterial activity against penicillin-resistant Staphylococcus aureus incubated for 24 hrs by CLSI-based broth microdilution method; assay type: functional
Bacillus pumilus = assay: Antibacterial activity against Bacillus pumilus CMCC63202 incubated for 24 hrs by CLSI-based broth microdilution method; assay type: functional
Bacillus subtilis [14] = assay: Antibacterial activity against Bacillus subtilis ATCC9372 incubated for 24 hrs by CLSI-based broth microdilution method; assay type: functional
Bacillus subtilis [15] = assay: Inhibition of ftsZ in Bacillus subtilis assessed as increase in enzyme polymerization kinetics at 10 ug/ml measured for 30 mins by microtiter plate-based light scattering assay; details: dose 10.0 µg/ml

inhibition (Bacillus subtilis [15]) | Compound | Ratio (Staphylococcus aureus [1]) | Ratio (Staphylococcus aureus [2]) | Ratio (Staphylococcus aureus [3]) | Ratio (Staphylococcus aureus [4]) | MBC (Staphylococcus aureus [5]) | MBC (Staphylococcus aureus [6]) | MBC (Staphylococcus aureus [7]) | MBC (Staphylococcus aureus [8]) [µg/mL] | MIC (Staphylococcus aureus [9]) [µg/mL] | MIC (Staphylococcus aureus [10]) [µg/mL] | MIC (Staphylococcus aureus [11]) [µg/mL] | FtsZ polymerization increase (active/inactive call) (Bacillus subtilis [12]) | MIC (Pseudomonas aeruginosa) [µg/mL] | MIC (Escherichia coli) [µg/mL] | MIC (Staphylococcus aureus [13]) [µg/mL] | MIC (Bacillus pumilus) [µg/mL] | MIC (Bacillus subtilis [14]) [µg/mL]
 | CC[C@H]1OC(=O)[C@H](C)[C@@H](O[C@H]2C[C@@](C)(OC)[C@@H](O)[C@H](C)O2)[C@H](C)[C@@H](O[C@@H]2O[C@H](C)C[C@H](N(C)C)[C@H]2O)[C@](C)(OC)C[C@@H](C)C(=O)[C@H](C)[C@@H](O)[C@]1(C)O [CLARITHROMYCIN] | inactive | inactive | inactive | 32 | inactive | inactive | inactive | 4 (≈ 5.35 µM) | > 64 | 0.125 (≈ 0.167 µM) | > 64 |  |  |  |  |  | 
 | CCCCc1ccc(C2=NO[C@H](COc3ccc(F)c(C(N)=O)c3F)C2)cc1 |  |  |  |  |  |  |  |  | ≤ 0.125 | 0.25 (≈ 0.644 µM) | ≤ 0.125 | Active | > 64 | > 64 | 0.25 (≈ 0.644 µM) | ≤ 0.125 | ≤ 0.125
inactive | O=C(O)c1cn(C2CC2)c2cc(N3CCNCC3)c(F)cc2c1=O |  |  |  |  |  |  |  |  |  |  |  |  |  |  |  |  | 
 | NC(=O)c1c(F)ccc(OCc2nc3cc(Cl)cnc3s2)c1F |  |  |  |  |  |  |  |  | 1 (≈ 2.81 µM) | 1 (≈ 2.81 µM) | 1 (≈ 2.81 µM) |  | > 64 | > 64 | 1 (≈ 2.81 µM) | 0.5 (≈ 1.41 µM) | 0.5 (≈ 1.41 µM)
 | CCCCc1ccc(C2=NO[C@@H](COc3ccc(F)c(C(N)=O)c3F)C2)cc1 |  |  |  |  |  |  |  |  | 2 (≈ 5.15 µM) | 4 (≈ 10.3 µM) | 2 (≈ 5.15 µM) | Active | > 64 | > 64 | 1 (≈ 2.57 µM) | 0.5 (≈ 1.29 µM) | 0.25 (≈ 0.644 µM)
 | CC(C)(C)c1ccc(C2=NOC(COc3ccc(F)c(C(N)=O)c3F)C2)cc1 (stereo unspecified) |  |  |  |  |  |  |  |  | 4 (≈ 10.3 µM) | 4 (≈ 10.3 µM) | 2 (≈ 5.15 µM) |  | > 64 | > 64 | 4 (≈ 10.3 µM) | ≤ 0.125 | 0.25 (≈ 0.644 µM)
